From ChEMBL document CHEMBL5247575 (J Med Chem, 2018)

How the values were obtained:
Escherichia coli [1] = experiment: Antibacterial activity against Escherichia coli DH10B transfected with pBC SK (-) KPC-3 by broth microdilution method; format: functional
Bacteria [2] = experiment: Inhibition of bacteria PDC-3 assessed as second order rate constant K2/K using nitrocefin as substrate
Bacteria [3] = experiment: Inhibition of bacteria ADC-7 assessed as second order rate constant K2/K using nitrocefin as substrate
Escherichia coli [4] = experiment: Synergistic antibacterial activity against Escherichia coli DH10B assessed as cefepime MIC at 4 ug/ml by broth microdilution method; format: functional; details: dose 4 µg/ml
Escherichia coli [5] = experiment: Synergistic antibacterial activity against Escherichia coli DH10B transfected with pBC SK (-) PDC-3 assessed as cefepime MIC at 4 ug/ml by broth microdilution method; format: functional; details: dose 4 µg/ml
In short: (§1)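 Broth microdilution per CLSI guidelines, using custom frozen panels. […] Each partner drug was also tested alone. MICs were run in triplicate and the modal value is reported.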

Klebsiella pneumoniae [6] = experiment: Synergistic antibacterial activity against Klebsiella pneumoniae 660/1568 producing KPC-3 assessed as cefepime MIC at 4 ug/ml by broth microdilution method; format: functional; details: dose 4 µg/ml; in short: as §1
Klebsiella pneumoniae [7] = experiment: Synergistic antibacterial activity against Klebsiella pneumoniae 1084/1957 producing KPC-3 assessed as cefepime MIC at 4 ug/ml by broth microdilution method; format: functional; details: dose 4 µg/ml; in short: as §1
Klebsiella pneumoniae [8] = experiment: Synergistic antibacterial activity against Klebsiella pneumoniae 1108/1989 producing KPC-3 assessed as cefepime MIC at 4 ug/ml by broth microdilution method; format: functional; details: dose 4 µg/ml; in short: as §1
Klebsiella pneumoniae [9] = experiment: Synergistic antibacterial activity against Klebsiella pneumoniae 11978 producing OXA-48 assessed as cefepime MIC at 4 ug/ml by broth microdilution method; format: functional; details: dose 4 µg/ml; in short: as §1
Klebsiella pneumoniae [10] = experiment: Synergistic antibacterial activity against Klebsiella pneumoniae jefferson 1773 producing OXA-181 assessed as cefepime MIC at 4 ug/ml by broth microdilution method; format: functional; details: dose 4 µg/ml
Klebsiella pneumoniae [11] = experiment: Synergistic antibacterial activity against Klebsiella pneumoniae jefferson 1775 producing OXA-48 assessed as cefepime MIC at 4 ug/ml by broth microdilution method; format: functional; details: dose 4 µg/ml
Pseudomonas aeruginosa [12] = experiment: Synergistic antibacterial activity against Pseudomonas aeruginosa CL232 assessed as cefepime MIC at 4 ug/ml by broth microdilution method; format: functional; details: dose 4 µg/ml
Pseudomonas aeruginosa [13] = experiment: Synergistic antibacterial activity against Pseudomonas aeruginosa 715 assessed as cefepime MIC at 4 ug/ml by broth microdilution method; format: functional; details: dose 4 µg/ml
Pseudomonas aeruginosa [14] = experiment: Synergistic antibacterial activity against Pseudomonas aeruginosa 839 assessed as cefepime MIC at 4 ug/ml by broth microdilution method; format: functional; details: dose 4 µg/ml
Acinetobacter baumannii [15] = experiment: Synergistic antibacterial activity against Acinetobacter baumannii PR319 producing OXA-23/24/40 assessed as cefepime MIC at 4 ug/ml by broth microdilution method; format: functional; details: dose 4 µg/ml
Escherichia coli [16] = experiment: Synergistic antibacterial activity against Escherichia coli DH10B assessed as cefepime MIC at 8 ug/ml by broth microdilution method; format: functional; details: dose 8 µg/ml
Escherichia coli [17] = experiment: Synergistic antibacterial activity against Escherichia coli DH10B transfected with pBC SK (-) PDC-3 assessed as cefepime MIC at 8 ug/ml by broth microdilution method; format: functional; details: dose 8 µg/ml; in short: as §1
Klebsiella pneumoniae [18] = experiment: Synergistic antibacterial activity against Klebsiella pneumoniae 1315/2198 producing KPC-3 assessed as cefepime MIC at 8 ug/ml by broth microdilution method; format: functional; details: dose 8 µg/ml; in short: as §1
Klebsiella pneumoniae [19] = experiment: Synergistic antibacterial activity against Klebsiella pneumoniae 1354/2241 producing KPC-3 assessed as cefepime MIC at 8 ug/ml by broth microdilution method; format: functional; details: dose 8 µg/ml; in short: as §1
Klebsiella pneumoniae [20] = experiment: Synergistic antibacterial activity against Klebsiella pneumoniae 440/1360 producing KPC-2 assessed as cefepime MIC at 8 ug/ml by broth microdilution method; format: functional; details: dose 8 µg/ml; in short: as §1
Acinetobacter baumannii [21] = experiment: Synergistic antibacterial activity against ADC deleted Acinetobacter baumannii transfected with pWH1266 producing OXA-24/40 assessed as cefepime MIC at 8 ug/ml by broth microdilution method; format: functional; details: dose 8 µg/ml
Klebsiella pneumoniae [22] = experiment: Synergistic antibacterial activity against Klebsiella pneumoniae 935/1884 producing KPC-3 assessed as meropenem MIC at 4 ug/ml by broth microdilution method; format: functional; details: dose 4 µg/ml
Klebsiella pneumoniae [23] = experiment: Synergistic antibacterial activity against Klebsiella pneumoniae 1084/1957 producing KPC-3 assessed as meropenem MIC at 4 ug/ml by broth microdilution method; format: functional; details: dose 4 µg/ml; in short: as §1
Klebsiella pneumoniae [24] = experiment: Synergistic antibacterial activity against Klebsiella pneumoniae CAV 1636 producing OXA-181 assessed as meropenem MIC at 4 ug/ml by broth microdilution method; format: functional; details: dose 4 µg/ml
Klebsiella pneumoniae [25] = experiment: Synergistic antibacterial activity against Klebsiella pneumoniae CAV 1543 producing OXA-48 assessed as meropenem MIC at 4 ug/ml by broth microdilution method; format: functional; details: dose 4 µg/ml
Pseudomonas aeruginosa [26] = experiment: Synergistic antibacterial activity against Pseudomonas aeruginosa 795 assessed as meropenem MIC at 4 ug/ml by broth microdilution method; format: functional; details: dose 4 µg/ml
Acinetobacter baumannii [27] = experiment: Synergistic antibacterial activity against Acinetobacter baumannii PR323 producing OXA-24/40 assessed as meropenem MIC at 4 ug/ml by broth microdilution method; format: functional; details: dose 4 µg/ml
Acinetobacter baumannii [28] = experiment: Synergistic antibacterial activity against Acinetobacter baumannii PR381 producing OXA-24/40 assessed as meropenem MIC at 4 ug/ml by broth microdilution method; format: functional; details: dose 4 µg/ml
Acinetobacter baumannii [29] = experiment: Synergistic antibacterial activity against Acinetobacter baumannii PR474 producing OXA-23/24/40 assessed as meropenem MIC at 4 ug/ml by broth microdilution method; format: functional; details: dose 4 µg/ml
Acinetobacter baumannii [30] = experiment: Synergistic antibacterial activity against ADC deleted Acinetobacter baumannii transfected with pWH1266 producing OXA-24/40 assessed as meropenem MIC at 4 ug/ml by broth microdilution method; format: functional; details: dose 4 µg/ml
Klebsiella pneumoniae [31] = experiment: Synergistic antibacterial activity against Klebsiella pneumoniae 901/1860 producing KPC-3 assessed as meropenem MIC at 8 ug/ml by broth microdilution method; format: functional; details: dose 8 µg/ml
Klebsiella pneumoniae [32] = experiment: Synergistic antibacterial activity against Klebsiella pneumoniae 1108/1989 producing KPC-3 assessed as meropenem MIC at 8 ug/ml by broth microdilution method; format: functional; details: dose 8 µg/ml; in short: as §1
Klebsiella pneumoniae [33] = experiment: Synergistic antibacterial activity against Klebsiella pneumoniae CAV 1543 producing OXA-48 assessed as meropenem MIC at 8 ug/ml by broth microdilution method; format: functional; details: dose 8 µg/ml
Klebsiella pneumoniae [34] = experiment: Synergistic antibacterial activity against Klebsiella pneumoniae NY BS producing OXA-232 assessed as meropenem MIC at 8 ug/ml by broth microdilution method; format: functional; details: dose 8 µg/ml
Klebsiella pneumoniae [35] = experiment: Synergistic antibacterial activity against Klebsiella pneumoniae jefferson 1775 producing OXA-48 assessed as meropenem MIC at 8 ug/ml by broth microdilution method; format: functional; details: dose 8 µg/ml
Pseudomonas aeruginosa [36] = experiment: Synergistic antibacterial activity against Pseudomonas aeruginosa CL232 assessed as meropenem MIC at 8 ug/ml by broth microdilution method; format: functional; details: dose 8 µg/ml
Acinetobacter baumannii [37] = experiment: Synergistic antibacterial activity against Acinetobacter baumannii PR420 producing OXA-23/24/40 assessed as meropenem MIC at 8 ug/ml by broth microdilution method; format: functional; details: dose 8 µg/ml
Acinetobacter baumannii [38] = experiment: Synergistic antibacterial activity against Acinetobacter baumannii PR440 producing OXA-23/24/40 assessed as meropenem MIC at 8 ug/ml by broth microdilution method; format: functional; details: dose 8 µg/ml
Acinetobacter baumannii [39] = experiment: Synergistic antibacterial activity against Acinetobacter baumannii PR448 producing OXA-23 assessed as meropenem MIC at 8 ug/ml by broth microdilution method; format: functional; details: dose 8 µg/ml
[40] = Binding affinity to bacteria ADC-7 assessed as dissociation constant

SMILES: N#C[C@@H]1CC[C@@H]2CN1C(=O)N2OS(=O)(=O)[O-].[Na+]
- MIC (Escherichia coli [1]): > 16 µg/mL
- K (Bacteria [2]): 2.3 10^4/M/s
- K (Bacteria [3]): 1.9 10^4/M/s
- MIC (Escherichia coli [4]): ≤ 0.12 µg/mL
- MIC (Escherichia coli [5]): ≤ 0.12 µg/mL
- MIC (Klebsiella pneumoniae [6]): 0.25 µg/mL
- MIC (Klebsiella pneumoniae [7]): ≤ 0.12 µg/mL
- MIC (Klebsiella pneumoniae [8]): 0.25 µg/mL
- MIC (Klebsiella pneumoniae [9]): 0.5 µg/mL
- MIC (Klebsiella pneumoniae [10]): 1 µg/mL
- MIC (Klebsiella pneumoniae [11]): ≤ 0.12 µg/mL
- MIC (Pseudomonas aeruginosa [12]): > 16 µg/mL
- MIC (Pseudomonas aeruginosa [13]): 16 µg/mL
- MIC (Pseudomonas aeruginosa [14]): 8 µg/mL
- MIC (Acinetobacter baumannii [15]): > 16 µg/mL
- MIC (Escherichia coli [16]): ≤ 0.12 µg/mL
- MIC (Escherichia coli [17]): ≤ 0.12 µg/mL
- MIC (Klebsiella pneumoniae [18]): 0.25 µg/mL
- MIC (Klebsiella pneumoniae [19]): ≤ 0.12 µg/mL
- MIC (Klebsiella pneumoniae [20]): 0.25 µg/mL
- MIC (Acinetobacter baumannii [21]): 16 µg/mL
- MIC (Klebsiella pneumoniae [22]): ≤ 0.12 µg/mL
- MIC (Klebsiella pneumoniae [23]): ≤ 0.12 µg/mL
- MIC (Klebsiella pneumoniae [24]): ≤ 0.12 µg/mL
- MIC (Klebsiella pneumoniae [25]): ≤ 0.12 µg/mL
- MIC (Pseudomonas aeruginosa [26]): 16 µg/mL
- MIC (Acinetobacter baumannii [27]): 16 µg/mL
- MIC (Acinetobacter baumannii [28]): > 16 µg/mL
- MIC (Acinetobacter baumannii [29]): > 16 µg/mL
- MIC (Acinetobacter baumannii [30]): > 16 µg/mL
- MIC (Klebsiella pneumoniae [31]): ≤ 0.12 µg/mL
- MIC (Klebsiella pneumoniae [32]): ≤ 0.12 µg/mL
- MIC (Klebsiella pneumoniae [33]): ≤ 0.12 µg/mL
- MIC (Klebsiella pneumoniae [34]): ≤ 0.12 µg/mL
- MIC (Klebsiella pneumoniae [35]): ≤ 0.12 µg/mL
- MIC (Pseudomonas aeruginosa [36]): > 16 µg/mL
- MIC (Acinetobacter baumannii [37]): 8 µg/mL
- MIC (Acinetobacter baumannii [38]): 2 µg/mL
- MIC (Acinetobacter baumannii [39]): 1 µg/mL

SMILES: O=C(NNC(=O)[C@@H]1CC[C@@H]2CN1C(=O)N2OS(=O)(=O)O)[C@@H]1CCNC1
- K (Bacteria [2]): 6.3 10^5/M/s
- K (Bacteria [3]): 3.2 10^4/M/s
- Kd [40]: 29 nM
- MIC (Escherichia coli [4]): ≤ 0.12 µg/mL
- MIC (Escherichia coli [5]): ≤ 0.12 µg/mL
- MIC (Klebsiella pneumoniae [6]): ≤ 0.12 µg/mL
- MIC (Klebsiella pneumoniae [7]): ≤ 0.12 µg/mL
- MIC (Klebsiella pneumoniae [8]): ≤ 0.12 µg/mL
- MIC (Klebsiella pneumoniae [9]): ≤ 0.12 µg/mL
- MIC (Klebsiella pneumoniae [10]): ≤ 0.12 µg/mL
- MIC (Klebsiella pneumoniae [11]): ≤ 0.12 µg/mL
- MIC (Pseudomonas aeruginosa [12]): 8 µg/mL
- MIC (Pseudomonas aeruginosa [14]): ≤ 0.12 µg/mL
- MIC (Escherichia coli [16]): ≤ 0.12 µg/mL
- MIC (Escherichia coli [17]): ≤ 0.12 µg/mL
- MIC (Klebsiella pneumoniae [18]): ≤ 0.12 µg/mL
- MIC (Klebsiella pneumoniae [19]): ≤ 0.12 µg/mL
- MIC (Klebsiella pneumoniae [20]): ≤ 0.12 µg/mL
- MIC (Acinetobacter baumannii [21]): 16 µg/mL
- MIC (Klebsiella pneumoniae [22]): ≤ 0.12 µg/mL
- MIC (Klebsiella pneumoniae [23]): ≤ 0.12 µg/mL
- MIC (Klebsiella pneumoniae [24]): ≤ 0.12 µg/mL
- MIC (Klebsiella pneumoniae [25]): ≤ 0.12 µg/mL
- MIC (Acinetobacter baumannii [27]): > 16 µg/mL
- MIC (Acinetobacter baumannii [28]): > 16 µg/mL
- MIC (Acinetobacter baumannii [29]): > 16 µg/mL
- MIC (Acinetobacter baumannii [30]): > 16 µg/mL
- MIC (Klebsiella pneumoniae [31]): ≤ 0.12 µg/mL
- MIC (Klebsiella pneumoniae [32]): ≤ 0.12 µg/mL
- MIC (Klebsiella pneumoniae [33]): ≤ 0.12 µg/mL
- MIC (Klebsiella pneumoniae [34]): ≤ 0.12 µg/mL
- MIC (Klebsiella pneumoniae [35]): ≤ 0.12 µg/mL
- MIC (Pseudomonas aeruginosa [36]): 16 µg/mL
- MIC (Acinetobacter baumannii [37]): > 16 µg/mL
- MIC (Acinetobacter baumannii [38]): > 16 µg/mL
- MIC (Acinetobacter baumannii [39]): > 16 µg/mL
